Only some compounds are listed: those with a hit (about 9.3% of all), similar ones and a draw of the others.
PostGolgi yeast: growth inhibition of a yeast mutant, post-Golgi transport screen | post-Golgi transport phenotypic cell assay | inhibition, % at 10 µM | 98,000 compounds, 0.9% hits | AID 739;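 also: yeast cells grown in 1536-well plates; yeast grown about 18 h at 30C before absorbance read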
DAT uptake mod: human DAT dopamine uptake with cocaine, either direction | Q01959 | LLC-PK1 hDAT cells, [14C]-dopamine uptake with cocaine IC80; actives deviate in either direction | B-score at 10 µM | 110,000 compounds, 1.3% hits | AID 449768;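 active = Z score or B-score, a plate-position-corrected score, falls beyond the plate's 99.7% confidence bounds, in either direction; inactive = both scores lie inside the 99.7% bounds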;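 also: scored against the spread of the other compound wells on the same plate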
D1 mod: D1 dopamine receptor (human) allosteric modulation. 58,000 compounds, 5.9% hits. AID 641. HEK293 D1, CRE-luciferase, dopamine EC30 potentiation; actives deviate in either direction. P21728. B-score at 10 µM;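 active = luminescence count or its row- and column-corrected plate score outside the 99.7% band of the plate's sample wells, on either side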
Target sequence (P21728 whole entry, looked up): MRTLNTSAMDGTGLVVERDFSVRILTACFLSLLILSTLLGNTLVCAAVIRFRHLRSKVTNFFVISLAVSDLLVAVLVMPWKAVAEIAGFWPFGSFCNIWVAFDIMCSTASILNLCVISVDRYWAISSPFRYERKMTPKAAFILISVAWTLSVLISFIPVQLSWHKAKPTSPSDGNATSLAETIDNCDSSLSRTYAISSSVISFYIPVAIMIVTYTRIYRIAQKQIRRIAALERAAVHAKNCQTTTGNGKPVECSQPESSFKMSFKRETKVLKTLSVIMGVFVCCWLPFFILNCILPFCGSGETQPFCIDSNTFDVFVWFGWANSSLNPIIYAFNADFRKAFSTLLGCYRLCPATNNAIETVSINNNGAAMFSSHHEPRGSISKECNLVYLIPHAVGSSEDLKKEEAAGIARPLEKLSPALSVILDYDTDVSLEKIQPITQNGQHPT
Ecoli tolC: blocks growth of E. coli BW25113 tolC mutant. OD615. growth inhibition, % at 10 µM (by protocol). 65,000 compounds, 2.2% hits. AID 573;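 active = growth inhibition at or above a cutoff equal to the mean over every tested compound plus 3 SD, cut at about 60% in these data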;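 also: growth measured after 20 h incubation at 37 °C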
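Test system: tolC-deleted E. coli BW25113; medium: LB with kanamycin 50 µg/mL; compound: single-point testing at 10 µM; incubation: 20 h compound exposure of bacteria at 37 °C; signal: OD at 615 nm; evaluation: growth inhibition in percent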
E coli WT exp: blocks growth of wild type E. coli BW25113; OD600 absorbance; AID 710; 98,000 compounds, 0.15% hits; growth inhibition, % at 100 µM;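 active = growth inhibition above about 50% at one test dose, limit read from the data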;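 also: growth measured after 20 h incubation at 37 °C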
PostGolgi ctrl: yeast control strain growth, post-Golgi counter-screen; inhibition, % at 10 µM; 98,000 compounds, 5% hits; efflux-deficient yeast background strain, growth absorbance A615, 16 h
Starred values were filed as active, the others as inactive; x = no result given. Rule as the data show it, unless noted: active = inhibition above about 30%; inactive = the rest.

SMILES	PostGolgi yeast	DAT uptake mod	D1 mod	Ecoli tolC	E coli WT exp	PostGolgi ctrl
CCc1ccc2oc(-c3cc(N=Cc4cccc(OC)c4O)ccc3O)nc2c1	9	0.96	-5.6*	5	-6	33*
Cc1ccc(OCC(=O)N2CCN(c3nnc(-c4ccccc4)c4ccccc34)CC2)cc1	-8	3*	x	x	-20	28
c1cn(-c2ncnc3sc4c(c23)CCCC4)cn1	x	-0.68	4.3	-5	x	x
c1ccc2c(c1)OCC(c1nnc3sc(-c4ccc5c(c4)OCO5)nn13)O2 (stereo not drawn)	11	-8.6*	0.75	16	-16	8
CC1c2nc3ccccc3n2C(CC(=O)NCc2ccccn2)C(=O)N1Cc1ccccc1 (stereo not drawn)	-27	0.064	-0.4	-11	3	6
COc1ccc2c(=O)c3c(=O)n(Cc4ccco4)c(-c4ccccc4)nc3oc2c1	28	-0.95	-0.25	14	-12	58*
N#CC1=C(SCC(=O)NC2CC2)NC(=O)C(C#N)C12CCCCC2 (stereo not drawn)	2	-0.019	-0.34	7	1	4
COc1ccc(-c2cnn(-c3ccccc3)c2N)cc1OC	-2	-0.013	0.035	-1	-3	10
COc1ccc(-c2nc(C#N)c(N3CCc4ccccc4C3)o2)cc1OC	5	1	x	x	-8	33*
Brc1cnc(N2CCCCC2)nc1N1CCOCC1	-1	0.82	x	x	-7	5
CCCC(=O)NC(C)c1nc2ccccc2n1C(C)C (stereo not drawn)	-2	-0.15	-0.78	-17	2	-1
CCn1nc(C(=O)OCC(=O)c2cc(C)n(Cc3cccs3)c2C)c2ccccc2c1=O	-25	0.18	1.7	26	-14	42*
Cc1cc(C)cc(OCc2nnc(SCC(=O)OC(C)C)o2)c1	-8	0.031	x	x	-9	4
COc1ccc(/C=N/NC(=O)c2cc(-c3ccccc3OC)nc3ccccc23)cc1COC(C)=O	0	-0.18	x	x	-4	5
COc1ccc2c(c1)CCc1c(C(=O)Nc3cc(C)n(Cc4ccc(Cl)cc4)n3)noc1-2	0	-0.055	-0.027	8	-9	0
Cc1ccc(SCCNS(=O)(=O)c2ccc3c(c2)OCCO3)cc1	0	1	-0.21	74*	-27	46*
CC(=O)c1ccc(N2CCN(C(=O)c3ccc(Br)cc3)CC2)c(F)c1	87*	-0.25	-0.9	12	-2	54*
CC(=O)NC1C(=O)Nc2c1cccc2C(F)(F)F (stereo not drawn)	2	0.57	-0.032	-10	8	-1
Cc1ccc(C2=Nc3ccccc3NC(C)(c3ccc(C)o3)C2)o1 (stereo not drawn)	-11	0.63	0.16	26	9	55*
Cc1noc(C)c1COc1cccc(C(=O)Nc2ccc(OCc3ccccc3)cc2)c1	0	0.8	x	x	-8	1
Cc1ccc(S(=O)(=O)/N=C(/Nc2c(C)n(C)n(-c3ccccc3)c2=O)c2ccc(Cl)cc2)cc1	6	5.6*	x	x	-6	7
O=C(CSc1nc(O)c(C2CCCCC2)c(=O)[nH]1)Nc1ccc(Cl)cc1	0	0.38	-0.75	62*	1	7
CCN1C(=O)[C@@H]2[C@H](C1=O)[C@@H]1C[C@H]3C(=O)N(CC)C(=O)[C@H]3[C@@H]3C1=C(C(=O)N1C(=O)OC(=NCC4CC4)[C@]31C)[C@@H]2C	x	0.0023	x	x	x	x
N#CC1=C(N)C(C#N)(C#N)[C@H](c2ccncc2)[C@H]2CN(C(=O)OCc3ccccc3)CC=C12	5	2.8*	x	10	-4	10
COc1ccc2[nH]c(=O)c(CN(CCCN(C)C)C(=O)Nc3ccccc3)cc2c1	5	-0.13	-1.6	-15	5	2
SMILES	PostGolgi yeast	DAT uptake mod	D1 mod	Ecoli tolC	E coli WT exp	PostGolgi ctrl
COCCOC(=O)c1c(C)n(C)c2ccc(OC(=O)c3ccco3)cc12	-6	-0.11	x	x	-3	10
CCc1nn2c(N3CCOCC3)cc(C)nc2c1-c1ccc(F)cc1	-4	-0.0074	1.3	12	0	45*
OC(CN1C2=NCCN2c2ccccc21)c1ccc(Br)cc1 (stereo not drawn)	2	-0.14	-5*	6	11	10
Cc1ccc(-c2[nH]nc(N)c2N=Nc2ccccc2C)cc1	54*	0.17	x	x	1	63*
Cc1cccc(-n2ncc3c(NCCCn4ccnc4)ncnc32)c1	0	1.3	-4.1*	0	0	14
O=C(NCc1nc2ccccc2[nH]1)c1cccc(S(=O)(=O)N2CCCC2)c1	-13	x	x	x	31	1
CCCc1cc(C(=O)Cc2ccc(F)cc2)c(O)cc1O	6	-0.023	0.31	8	11	52*
O=C(CCC1CCCC1)c1c(O)c2ccccc2oc1=O	-1	-3.2*	-3.1*	97*	14	0
O=C(Nc1ccc2c(c1)OCO2)C(c1ccccc1)N1CCN(C(=O)c2ccco2)CC1 (stereo not drawn)	-10	-1.8	-0.72	3	4	-3
CCCc1nc2oc3cc(OC)ccc3c(=O)c2c(=O)n1Cc1ccco1	-1	0.12	0.023	61*	-10	-3
CC(C)N(O)C(=O)NC(C)(C)C	4	0.55	-0.46	-26	-7	-4
CN1C(=S)SC(/[N+]([O-])=C/c2cccnc2)C1(C)C (stereo not drawn)	-11	-1	-6*	-21	-1	7
CCn1c(SCC(=O)c2ccc(O)c(O)c2)nnc1-c1ccc(C)cc1	-1	-0.86	x	x	7	16
CCOc1ccc(NS(=O)(=O)c2ccc3[nH]cc(C(=O)NC(C)CC)c(=O)c3c2)cc1 (stereo not drawn)	8	x	-0.54	100*	-1	2
Cn1c(Oc2ccccc2NCc2cc(Br)ccc2O)cc(=O)n(C)c1=O	-8	x	-0.06	65*	10	28
COC(=O)c1[nH]c2ccc(C)cc2c1NC(=O)CN1CCN(C(=O)c2ccccc2)CC1	3	2.7*	-0.083	8	-2	5
O=S(=O)(c1ccc2c(c1)OCCO2)N1CCN(c2nc3ccccc3s2)CC1	3	-0.5	0.15	7	-3	21
CC(C)CC(=O)N1CCN(S(=O)(=O)c2ccc3ccccc3c2)CC1	12	0.39	x	x	-12	10
Cc1c(C(=O)N2CCc3ccccc3C2)sc2nc(-c3ccccc3)cn12	5	2.3	0.39	67*	-14	47*
C/C(=N\O)c1c(C)c2ccccc2n1C	-8	-1	x	12	5	27
COC(C[C@@H](O)[C@@H](C)[C@H](O)COCc1ccccc1)OC	x	-1.5	x	x	x	x
COc1ccccc1Cc1nc(-c2ccc(Br)o2)no1	-10	-0.25	x	61*	6	2
CC(=O)N1[C@H](C)C=C[C@]1(Cc1ccccc1)C(=O)O	x	-0.11	x	x	x	x
NC(=O)[C@@H]1CCOc2c(I)cc([N+](=O)[O-])cc2C(=O)N[C@@H](CO)C(=O)NCC(=O)N1	x	0.31	x	x	x	x
NC1=NC(c2ccc(F)cc2)n2c(nc3ccccc32)N1 (stereo not drawn)	0	-1.8	-0.44	-3	4	5
O=S(NCc1ccco1)C12CC3CC(CC(C3)C1)C2 (stereo not drawn)	-3	-1.8	-0.54	-10	-12	12
CCOC(=O)c1ccc(N/C=C/C(=O)c2ccco2)cc1	1	-0.43	x	x	-30	-5
Cc1ccc(Cc2cnc(NC(=O)c3cccs3)s2)cc1	10	-0.14	x	x	-2	41*

Source: PubChem
